Results of several laboratories.
Observed: cell growth or viability

| Structure (SMILES) | cell line | method | tested at | time | measurement | value |
| --- | --- | --- | --- | --- | --- | --- |
| CN1C(=O)C(=O)c2cc3c(c4c2c1cc1ccccc14)OCO3 | HuCC-A1 | MTT |  | 75 h | IC50 | 44400 nM |
| O=C(NO)c1ccc(Cn2cnc3c(Nc4ccc(Br)cc4F)ncnc32)cc1 | U-937 | MTT |  | 72 h | IC50 | 2160 nM |
| CC(C)(C)c1cc(NC(=O)Nc2ccc(-c3cn4c(n3)sc3cc(OCCN5CCOCC5)ccc34)cc2)no1 | ML-2 |  |  | 72 h | GI50 | > 10000 nM |
| C=C(NC(=O)C(=C)NC(=O)c1csc(C2=N[C@@H]3c4csc(n4)[C@H]4NC(=O)c5csc(n5)[C@H]([C@](C)(O)[C@@H](C)O)NC(=O)[C@H]5CSC(=N5)/C(=C/C)NC(=O)[C@H]([C@@H](C)O)NC(=O)c5csc(n5)[C@]3(CC2)NC(=O)[C@H](C)NC(=O)C(=C)NC(=O)[C@H](C)NC(=O)[C@H]([C@@H](C)CC)N[C@@H]2C=Cc3c([C@H](C)O)cc(nc3[C@H]2O)C(=O)O[C@@H]4C)n1)C(N)=O | Calu-1 |  |  |  | EC50 | 3200 nM |
| CCCCCCCCCCCCCCCCCCOc1ccccc1CC(=O)OCC[N+]1(C)CCCC1 | NCI-H226 | SRB | 10 µM |  | inhibition | 86.6% |
| CN1CCC(NC2CCc3[nH]c4c(C(N)=O)ccc(-c5ccccc5Cl)c4c3C2)CC1 (stereo not shown) | MINO |  |  | 96 h | IC50 | 27.3 nM |
| C=C1C[C@@]23CC[C@H]4[C@@](C)(CCC[C@@]4(C)C(=O)O)[C@@H]2CC[C@@H]1C3 | HuCC-A1 | MTT |  | 75 h | IC50 | 108000 nM |
| CCCCCCCCCCCCCCCCCCOc1ccc(CC(=O)OCC[N+](CC)(CC)CC)cc1 | NCI-H226 | SRB | 10 µM |  | inhibition | 16.1% |
| CN(C)CCNC(=O)c1ccc(-c2nc3ccc4[nH]ncc4c3c3c2CCCC3)cc1 | U-937 |  |  | 72 h | GI50 | 658 nM |
| COc1cccc2c1C(=O)c1c(O)c3c(c(O)c1C2=O)C[C@@](O)(C(=O)CO)C[C@@H]3O[C@H]1C[C@H](N)[C@H](O)[C@H](C)O1 | HuCC-A1 | MTT |  | 48 h | IC50 | 860 nM |
| O=C(NO)c1ccc(Cn2cnc3c(Nc4cccc([N+](=O)[O-])c4)ncnc32)cc1 | U-937 | MTT |  | 72 h | IC50 | 1990 nM |
| CCCCCCCCCCCCCCCCCCOc1ccc(CC(=O)OCCC[N+](C)(C)C)cc1 | NCI-H226 | SRB | 10 µM |  | inhibition | 22.1% |
| CCc1nc(C(N)=O)c(Nc2ccc(N3CCC(N4CCN(C)CC4)CC3)c(OC)c2)nc1NC1CCOCC1 | U-937 |  |  | 72 h | GI50 | 4390 nM |
| Nc1ccccc1NC(=O)c1ccc(Cn2cnc3c(Nc4ccc(Br)cc4F)ncnc32)cc1 | U-937 | MTT |  | 72 h | IC50 | 1370 nM |
| CN(C)CCNC(=O)c1ccc(-c2nc3ccc4[nH]ncc4c3c3c2CCCCC3)cc1 | U-937 |  |  | 72 h | GI50 | 1480 nM |
| Cc1nc(Nc2ncc(C(=O)Nc3c(C)cccc3Cl)s2)cc(N2CC[C@H](O)C2)n1 | SU-DHL-8 | ATP luminescence |  | 72 h | IC50 | > 10000 nM |
| O=C(NO)c1ccc(Cn2cnc3c(Nc4ccc(Cl)cc4)ncnc32)cc1 | U-937 | MTT |  | 72 h | IC50 | 7910 nM |
| Cc1n[nH]c2ccc3nc(-c4ccc(C(=O)NCCN(C)C)cc4)c4c(c3c12)CCCCC4 | ML-2 |  |  | 72 h | GI50 | 1070 nM |
| CCCCCCCCCCCCCCCCCCOCC(COP(=O)([O-])OCC[N+](C)(C)C)OC (stereo not shown) | NCI-H226 | SRB | 10 µM |  | inhibition | 6.1% |
| CN(C)CCNC(=O)c1ccc(-c2nc3ccc4[nH]ncc4c3c3c2CCCC3)c(F)c1 | ML-2 |  |  | 72 h | GI50 | 243 nM |
| CCCCCCCCCCCCCCCCCCOc1cccc(CC(=O)OCC[N+](C)(C)C)c1 | NCI-H226 | SRB | 10 µM |  | inhibition | 5.79% |
| C=C[C@]1(C)C=C2CC[C@H]3C(C)(C)CCC[C@]3(C)[C@H]2CC1 | HuCC-A1 | MTT |  | 75 h | IC50 | 108000 nM |
| CCCCCCCCCCCCCCCCCCOc1cccc(CC(=O)OCC[N+]2(C)CCCCC2)c1 | NCI-H226 | SRB | 10 µM |  | inhibition | 10.8% |
| COc1cccc2c1C(=O)c1c(O)c3c(c(O)c1C2=O)C[C@@](O)(C(=O)CO)C[C@@H]3O[C@H]1C[C@H](N)[C@H](O)[C@H](C)O1 | MINO |  |  | 96 h | IC50 | 11.7 nM |
| Cc1n[nH]c2ccc3nc(-c4ccc(C(=O)NCCN(C)C)cc4F)c4c(c3c12)CCCC4 | U-937 |  |  | 72 h | GI50 | 183 nM |
| CCCCCCCCCCCCCCCCCCOc1ccccc1CC(=O)OCC[N+](CC)(CC)CC | NCI-H226 | SRB | 10 µM |  | inhibition | 46.3% |
| Cc1n[nH]c2ccc3nc(-c4ccc(C(=O)NCCN(C)C)cc4)c4c(c3c12)CCCC4 | ML-2 |  |  | 72 h | GI50 | 429 nM |
| CCCCCCCCCCCCCCCCCCOc1cccc(CC(=O)OCC[N+]2(C)CCOCC2)c1 | NCI-H226 | SRB | 10 µM |  | inhibition | 6.29% |
